In ChEMBL document CHEMBL1687824, “Overexpression of patA and patB, which encode ABC transporters, is associated with fluoroquinolone resistance in clinical isolates of Streptococcus pneumoniae” (2011) one finds MIC90 and MIC data, which are given here for one molecule.

Holding throughout (type): functional
For experiment [1], the system named is Streptococcus pneumoniae. The experiment in a line: Antibacterial activity against fluoroquinolone, dye-resistant Streptococcus pneumoniae by standardized agar doubling dilution method in presence of 20 ug/ml reserpine efflux pump inhibitor. In short, it runs like this:
(§1)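 MIC by agar doubling dilution following BSAC guidelines. Strains grown in brain heart infusion broth 24 h at 37°C in 5% CO2. Where an efflux pump inhibitor applies, MIC redetermined with reserpine at 20 μg/ml or sodium orthovanadate at 50 μM. Synergy taken as a fall in MIC of ≥2 dilutions with inhibitor present. Dye resistance defined relative to R6 (both dyes ≥2 dilutions higher).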

The test system of experiment [2] is Streptococcus pneumoniae. The experiment in a line: Antibacterial activity against fluoroquinolone, dye-resistant Streptococcus pneumoniae by standardized agar doubling dilution method. In a few lines: as §1
The subject of experiment [3] is Streptococcus pneumoniae. The experiment is described as follows: Antibacterial activity against wild type Streptococcus pneumoniae R6 by standardized agar doubling dilution method in presence of 20 ug/ml reserpine efflux pump inhibitor. In a few lines:
as §1

Experiment [4] has as its system Streptococcus pneumoniae. The experiment is described as follows: Antibacterial activity against wild type Streptococcus pneumoniae M3 NCTC 7466 type 2 by standardized agar doubling dilution method in presence of 20 ug/ml reserpine efflux pump inhibitor. In short, it runs like this: as §1
For experiment [5], the system named is Streptococcus pneumoniae. The experiment in a line: Antibacterial activity against wild type Streptococcus pneumoniae M4 NCTC 7465 type 1 by standardized agar doubling dilution method in presence of 20 ug/ml reserpine efflux pump inhibitor. In a few lines: as §1
Experiment [6] concerns Streptococcus pneumoniae. The experiment is described as follows: Antibacterial activity against wild type Streptococcus pneumoniae R6 by standardized agar doubling dilution method. In a few lines:
as §1

The test system of experiment [7] is Streptococcus pneumoniae. The experiment in a line: Antibacterial activity against wild type Streptococcus pneumoniae M4 NCTC 7465 type 1 by standardized agar doubling dilution method. In a few lines:
as §1

Experiment [8] deals with Streptococcus pneumoniae. The experiment in a line: Antibacterial activity against wild type Streptococcus pneumoniae M3 NCTC 7466 type 2 by standardized agar doubling dilution method. In a few lines:
as §1

In experiment [9] the test system is Streptococcus pneumoniae. The experiment is described as follows: Antibacterial activity against fluoroquinolone-resistant Streptococcus pneumoniae by standardized agar doubling dilution method. In a few lines: as §1
Experiment [10] has as its system Streptococcus pneumoniae. The experiment is described as follows: Antibacterial activity against fluoroquinolone-resistant Streptococcus pneumoniae by standardized agar doubling dilution method in presence of 20 ug/ml reserpine efflux pump inhibitor. In short, it runs like this:
as §1

In experiment [11] the test system is Streptococcus pneumoniae. The experiment is described as follows: Antibacterial activity against dye-resistant Streptococcus pneumoniae by standardized agar doubling dilution method. In short, it runs like this: as §1
Experiment [12] deals with Streptococcus pneumoniae. The experiment is described as follows: Antibacterial activity against dye-resistant Streptococcus pneumoniae by standardized agar doubling dilution method in presence of 20 ug/ml reserpine efflux pump inhibitor. In short, it runs like this: as §1
Experiment [13] concerns Streptococcus pneumoniae. The experiment in a line: Antibacterial activity against fluoroquinolone, dye-susceptible Streptococcus pneumoniae by standardized agar doubling dilution method. In a few lines:
as §1

Experiment [14] relates to Streptococcus pneumoniae. The experiment in a line: Antibacterial activity against fluoroquinolone, dye-susceptible Streptococcus pneumoniae by standardized agar doubling dilution method in presence of 20 ug/ml reserpine efflux pump inhibitor. In short, it runs like this: as §1

SMILES strings stand for the structures. Values after ≈ are worked out from the molar mass of the structure shown.

As to `CCn1cc(C(=O)O)c(=O)c2cc(F)c(N3CCNCC3)cc21` [NORFLOXACIN], the MIC90 (usually an inhibitory concentration at the 90% level, which refers to growth in some studies and to a panel of isolates in others) turned out to be 8 µg/mL with Streptococcus pneumoniae [1]; 32 µg/mL (≈ 100 µM) against Streptococcus pneumoniae [2]; 32 µg/mL (≈ 100 µM) against Streptococcus pneumoniae [9]; 8 µg/mL in the experiment on Streptococcus pneumoniae [10]; 4 µg/mL (≈ 12.5 µM) with Streptococcus pneumoniae [11]; 1 µg/mL in the experiment with Streptococcus pneumoniae [12]. Also, the values for the MIC90 with Streptococcus pneumoniae [13] and with Streptococcus pneumoniae [14] were 4 µg/mL (≈ 12.5 µM) and 1 µg/mL, respectively. The MIC (commonly the smallest concentration in the dilution series that meets the test's criterion for growth inhibition) is 2 µg/mL in the experiment on Streptococcus pneumoniae [3]; 2 µg/mL in the experiment with Streptococcus pneumoniae [4]; 4 µg/mL with Streptococcus pneumoniae [5]; 4 µg/mL (≈ 12.5 µM) against Streptococcus pneumoniae [6]; 8 µg/mL (≈ 25.1 µM) in the experiment on Streptococcus pneumoniae [7]; 4 µg/mL (≈ 12.5 µM) in the experiment on Streptococcus pneumoniae [8]. For the same molecule, the results for the MIC against Streptococcus pneumoniae [11], with Streptococcus pneumoniae [12] and in the experiment with Streptococcus pneumoniae [14] were 4 µg/mL (≈ 12.5 µM), 1 µg/mL and 1 µg/mL, respectively.
